The values that follow come from article PMC5488297 (Chemistry (Weinheim an Der Bergstrasse, Germany), 2017).

Assay [1] deals with U87 (αVβ3+) and U87 β3‐KO (αVβ3−) cells. As to the kind of experiment: Targeting index / selectivity between U87 β3‐KO and U87 cells. Format: cell-based, human. The note with it: for Targeting index (TI): [IC50(αVβ3−)/IC50(αVβ3+)]conjugate/[IC50(αVβ3−)/IC50(αVβ3+)]paclitaxel. The procedure, abridged:
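The targeting index uses IC50s from the 144 h CellTiter-Glo ATP viability assay on the isogenic U87 and U87 β3-KO (CRISPR-Cas9 β3 deletion) pair. The ratio IC50(β3-KO)/IC50(U87) for the conjugate is divided by the same ratio for free paclitaxel tested in parallel under identical conditions.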

A further assay has as its target purified αVβ3 receptor (Homo sapiens, UniProt P05106+P06756). Kind of assay: Inhibition of biotinylated vitronectin binding to purified αVβ3 receptor.
Assay [2] relates to U87 (αVβ3+) human glioblastoma cells. As to the kind of experiment: Anti‐proliferative activity, CellTiter-Glo ATP cell viability, U87. Format: cell-based. The note with it: 144 h. The method in brief:
(§1)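 U87 human glioblastoma cells were used alongside an isogenic U87 clone with the β3 integrin subunit gene deleted by CRISPR-Cas9. Absence of αVβ3 was confirmed by flow cytometry using anti-αVβ3 antibody LM609 plus a fluorescent secondary antibody. Cells were exposed to increasing concentrations of test compound for 144 h, with free paclitaxel run in parallel. Viability was read as cellular ATP by CellTiter-Glo. IC50 was taken as the concentration giving 50 % inhibition of viability.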

The test system of another assay is U87 β3‐KO (αVβ3−) cells. As to the kind of experiment: Anti‐proliferative activity, CellTiter-Glo ATP cell viability, U87 β3‐KO. Format: cell-based. The note with it: Homo sapiens, 144 h. The method in brief:
as §1
Background: ATP-based viability assays read luminescence as a measure of living cells.

Assay [3] deals with integrin‐mediated cell infiltration processes. The note with it: cited from earlier work.
Assay [4] deals with FAK/Akt integrin‐activated transduction pathway. The note with it: cited from earlier work.

Chain of purified αVβ3 receptor (P06756 891-1048): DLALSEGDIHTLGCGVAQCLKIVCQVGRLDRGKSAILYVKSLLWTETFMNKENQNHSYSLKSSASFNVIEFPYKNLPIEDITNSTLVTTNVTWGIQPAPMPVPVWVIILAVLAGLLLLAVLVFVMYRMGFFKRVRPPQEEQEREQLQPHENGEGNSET
Chain of purified αVβ3 receptor (P06756 31-889): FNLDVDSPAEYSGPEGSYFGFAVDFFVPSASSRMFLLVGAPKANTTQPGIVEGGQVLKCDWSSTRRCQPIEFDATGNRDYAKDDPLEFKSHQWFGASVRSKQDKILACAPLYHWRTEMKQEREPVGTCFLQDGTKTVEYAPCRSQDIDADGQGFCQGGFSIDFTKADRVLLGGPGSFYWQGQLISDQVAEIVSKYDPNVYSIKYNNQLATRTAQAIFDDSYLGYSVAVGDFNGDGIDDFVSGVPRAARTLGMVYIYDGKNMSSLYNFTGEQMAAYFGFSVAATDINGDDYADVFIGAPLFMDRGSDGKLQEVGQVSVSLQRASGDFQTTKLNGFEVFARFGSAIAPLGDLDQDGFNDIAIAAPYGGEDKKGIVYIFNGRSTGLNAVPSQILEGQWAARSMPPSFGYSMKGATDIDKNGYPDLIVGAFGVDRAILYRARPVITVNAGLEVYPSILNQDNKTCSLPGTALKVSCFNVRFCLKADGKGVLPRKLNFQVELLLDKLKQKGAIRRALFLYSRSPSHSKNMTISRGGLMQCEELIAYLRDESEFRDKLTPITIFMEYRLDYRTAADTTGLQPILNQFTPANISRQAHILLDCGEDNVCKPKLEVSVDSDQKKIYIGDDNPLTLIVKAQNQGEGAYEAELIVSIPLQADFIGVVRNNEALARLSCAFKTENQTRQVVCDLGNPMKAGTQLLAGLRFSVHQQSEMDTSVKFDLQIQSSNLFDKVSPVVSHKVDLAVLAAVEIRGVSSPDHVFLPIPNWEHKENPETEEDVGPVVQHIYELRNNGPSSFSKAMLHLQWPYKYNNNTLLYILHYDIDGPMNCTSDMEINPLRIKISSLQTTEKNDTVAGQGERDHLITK
Chain of purified αVβ3 receptor (P05106 27-788): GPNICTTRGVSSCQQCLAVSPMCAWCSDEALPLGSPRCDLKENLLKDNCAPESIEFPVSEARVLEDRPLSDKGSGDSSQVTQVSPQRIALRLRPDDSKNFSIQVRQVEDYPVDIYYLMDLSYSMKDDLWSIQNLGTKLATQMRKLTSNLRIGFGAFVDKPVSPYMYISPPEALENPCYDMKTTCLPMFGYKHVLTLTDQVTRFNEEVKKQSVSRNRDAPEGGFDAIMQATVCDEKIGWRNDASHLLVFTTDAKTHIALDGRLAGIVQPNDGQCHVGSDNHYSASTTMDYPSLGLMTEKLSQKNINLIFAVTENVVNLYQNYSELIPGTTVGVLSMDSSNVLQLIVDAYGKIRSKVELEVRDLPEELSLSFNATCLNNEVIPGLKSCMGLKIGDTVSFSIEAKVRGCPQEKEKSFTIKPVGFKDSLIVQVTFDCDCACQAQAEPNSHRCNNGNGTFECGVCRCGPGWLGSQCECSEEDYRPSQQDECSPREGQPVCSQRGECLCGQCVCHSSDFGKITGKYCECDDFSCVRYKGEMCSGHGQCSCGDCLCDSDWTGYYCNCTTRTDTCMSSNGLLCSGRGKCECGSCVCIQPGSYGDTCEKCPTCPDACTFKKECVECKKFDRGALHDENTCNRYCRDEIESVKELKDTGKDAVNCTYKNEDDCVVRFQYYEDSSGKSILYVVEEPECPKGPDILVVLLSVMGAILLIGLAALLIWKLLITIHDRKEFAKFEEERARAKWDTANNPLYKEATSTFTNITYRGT

As for `CC(=O)O[C@H]1C(=O)[C@@]2(C)[C@H]([C@H](OC(=O)c3ccccc3)[C@]3(O)C[C@H](OC(=O)[C@H](OC(=O)N(C)CCN(C)C(=O)OCc4ccc(NC(=O)[C@H](C)NC(=O)[C@@H](NC(=O)CCCC(=O)NCc5ccc(CN6C(=O)[C@H]7CC(=O)N[C@@H](CCCNC(=N)N)C(=O)NCC(=O)N[C@@H](CC(=O)O)C(=O)NC[C@H]6C(=O)N7)cc5)C(C)C)cc4)[C@@H](NC(=O)c4ccccc4)c4ccccc4)C(C)=C1C3(C)C)[C@]1(OC(C)=O)CO[C@@H]1C[C@@H]2O` [compound 4, cyclo[DKP‐RGD]‐Val‐Ala‐PTX], the “Targeting index (TI)” value in assay [1] (144 h) turned out to be 2.4. Also, on purified αVβ3 receptor, the IC50 (in general, the concentration that gives 50% inhibition) was determined as 13.3 ± 3.6 nM.

`CC(=O)O[C@H]1C(=O)[C@@]2(C)[C@H]([C@H](OC(=O)c3ccccc3)[C@]3(O)C[C@H](OC(=O)[C@H](OC(=O)N(C)CCN(C)C(=O)OCc4ccc(NC(=O)[C@H](C)NC(=O)[C@@H](NC(=O)CCCC(=O)NCc5ccc(CN6C(=O)[C@H]7CC(=O)N[C@H](C(=O)O)CC(=O)NCC(=O)N[C@@H](CCCNC(=N)N)C(=O)NC[C@H]6C(=O)N7)cc5)C(C)C)cc4)[C@@H](NC(=O)c4ccccc4)c4ccccc4)C(C)=C1C3(C)C)[C@]1(OC(C)=O)CO[C@@H]1C[C@@H]2O` [compound 2, cyclo[DKP‐isoDGR]‐Val‐Ala‐PTX]: the “Targeting index (TI)” value in assay [1] (144 h) was 9.9. In assay [1] (two isogenic cancer cell lines expressing integrin αVβ3 at different levels), the “targeting ability (in words)” value is given as “notable targeting ability”. Moreover, on purified αVβ3 receptor, the IC50 worked out at 11 ± 0.2 nM and the “affinity for the purified integrin αVβ3 receptor (in words)” value is listed as “low nanomolar affinity”.

Consider `CC(=O)O[C@H]1C(=O)[C@@]2(C)[C@H]([C@H](OC(=O)c3ccccc3)[C@]3(O)C[C@H](OC(=O)[C@H](O)[C@@H](NC(=O)c4ccccc4)c4ccccc4)C(C)=C1C3(C)C)[C@]1(OC(C)=O)CO[C@@H]1C[C@@H]2O` [Paclitaxel], for which, in assay [1] (144 h), the “times more effective on U87 β3‐KO cells (than on U87)” value turned out to be 2.3 times and the “Targeting index (TI)” value was 1. The compound also registered an IC50 in assay [2] of 0.64 nM. In the assay on U87 β3‐KO (αVβ3−) cells, this compound yielded an IC50 of 0.28 nM.

Regarding cyclo[DKP‐isoDGR] [compound 1], the “effect on integrin‐mediated cell infiltration processes” value in assay [3] is given as “inhibitory effects”. In addition, the “effect on FAK/Akt integrin‐activated transduction pathway” value in assay [4] was “inhibitory effects”.
